From PMC5625166 (Pharmacology Research & Perspectives, 2017)
Read-outs that look alike come from different tables or passages of the source.

Tests used:
CYP2E1 [1] = target: CYP2E1 (Homo sapiens, UniProt P05181); assay: CYP2E1 inhibition assay; assay type: biochemical; conditions: for inhibition at 1 h: CYP2E1 baculosomes, pH 7.4, probe para-nitrophenol (p-NP); for inhibition at saturating substrate concentration: in words; for Inhibition type: p-NP 5-100 μmol/L, inhibitor 5-200 μmol/L, goodness-of-fit
Sequence of CYP2E1 (Homo sapiens, UniProt P05181) (P05181 whole entry): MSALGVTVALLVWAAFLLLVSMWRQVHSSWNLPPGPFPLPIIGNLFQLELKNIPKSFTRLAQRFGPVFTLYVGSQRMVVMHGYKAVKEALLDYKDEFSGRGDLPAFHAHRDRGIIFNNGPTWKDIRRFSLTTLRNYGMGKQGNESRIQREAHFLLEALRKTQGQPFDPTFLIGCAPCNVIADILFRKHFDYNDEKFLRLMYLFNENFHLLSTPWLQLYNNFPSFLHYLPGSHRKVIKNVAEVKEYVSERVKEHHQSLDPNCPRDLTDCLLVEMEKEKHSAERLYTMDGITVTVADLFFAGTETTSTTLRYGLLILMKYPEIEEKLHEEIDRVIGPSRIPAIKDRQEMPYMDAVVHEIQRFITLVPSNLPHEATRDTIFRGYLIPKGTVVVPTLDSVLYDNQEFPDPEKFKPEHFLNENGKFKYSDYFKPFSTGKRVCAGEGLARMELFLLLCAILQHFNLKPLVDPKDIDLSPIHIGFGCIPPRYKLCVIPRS
Outline: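 p-NP hydroxylation by CYP2E1 baculosomes (2 pmol/μL) in 50 mmol/L potassium phosphate, pH 7.4. p-NP at 5–100 μmol/L (five levels) and inhibitor at 5–200 μmol/L (six levels). Pre-incubated 5 min at 37°C, then NADPH added (26 mmol/L) and run 1 h at 37°C. Stopped with TCA, neutralized with NaOH, absorbance read at 535 nm. Activity normalized to vehicle. IC50, Km/Vmax and Ki/inhibition type fitted by nonlinear regression; four replicates.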

[2] = Preliminary toxicity / cell death of DAS analogs; assay type: cell-based; conditions: 200 μmol/L, 6 days of treatment, unpublished
CYP2E1 [3] = conditions: acetone-induced rat microsome; ref Brady et al. 1991; cited from earlier work
[4] = K i, noncompetitive inhibition, mean ± SE, four replicates
[5] = K i, uncompetitive inhibition, mean ± SE, four replicates
[6] = 100 μmol/L p-NP, mean ± SE, four replicates
[7] = competitive inhibition, mean ± SE, four replicates

Compound	IC50 (CYP2E1 [1]) [µM]	inhibition at 1 h (CYP2E1 [1]) [%]	Ki (CYP2E1 [1]; [4]) [µM]	Ki (CYP2E1 [1]; [5]) [µM]	Maximal inhibition (%) (CYP2E1 [1])	IC50 (CYP2E1 [1]; [6]) [µM]	IC50 (CYP2E1 [1]; 100 μmol/L p-NP, mean ± SE, four replicates, listed as AMS) [µM]	Ki (CYP2E1 [1]; [7]) [µM]	inhibition at saturating substrate concentration (CYP2E1 [1])	Inhibition type (CYP2E1 [1])	Ki (CYP2E1 [1]; K i, competitive inhibition, mean ± SE, four replicates) [µM]	Inhibition type (CYP2E1 [1]; listed as DAS)	toxicity [2]	Inhibition type (CYP2E1 [3])
C=CCCCCN [5‐hexen‐1‐amine (5, 1 HA), 5‐hexen‐1‐amine]	74.7 ± 1.2	75	~10.5	~7.3	–	–	–	–	–	–	–	–	–	–
c1ccsc1 [Thiophene (TP), thiophene]	–	–	–	–	98	19.4 ± 1.1	–	7.7 ± 1.2	complete inhibition	Competitive	–	–	did not show any significant toxicities	–
C=CCSCC=C [Diallyl sulfide (DAS), Diallyl sulfide, reference compound]	17.3 ± 1.1	97	–	–	–	–	–	–	–	Competitive	6.3 ± 1	competitive inhibition kinetics	–	competitive inhibition

Further lines, with some results ahead:

IC50 (CYP2E1 [1]) [µM]	inhibition at 1 h (CYP2E1 [1]) [%]	Ki (CYP2E1 [1]; [4]) [µM]	Ki (CYP2E1 [1]; [5]) [µM]	Maximal inhibition (%) (CYP2E1 [1])	IC50 (CYP2E1 [1]; [6]) [µM]	IC50 (CYP2E1 [1]; 100 μmol/L p-NP, mean ± SE, four replicates, listed as AMS) [µM]	Ki (CYP2E1 [1]; [7]) [µM]	inhibition at saturating substrate concentration (CYP2E1 [1])	Inhibition type (CYP2E1 [1])	Ki (CYP2E1 [1]; K i, competitive inhibition, mean ± SE, four replicates) [µM]	Inhibition type (CYP2E1 [1]; listed as DAS)	Compound	toxicity [2]	Inhibition type (CYP2E1 [3])
43.7 ± 1.4	71	34.1 ± 3.3	19.3 ± 2.3	–	–	–	–	–	–	–	–	C=CCOCCN [2‐(prop‐2‐en‐1‐yloxy) ethan‐1‐amine]	–	–
–	–	–	–	100	11.4 ± 1.1	11.4 ± 1.1	4.4 ± 0.9	complete inhibition	Competitive	–	–	C=CCSC [Allyl methyl sulfide (AMS), allyl methyl sulfide]	–	–
91.4 ± 1.6	20	363 ± 64	246 ± 47	–	–	–	–	–	–	–	–	C=CCOCC(N)=O [2‐prop‐2‐enoxyacetamide (PEXA), 2‐prop‐2‐enoxyacetamide]	–	–
